Each structure is given as a SMILES string.

Here are results for 14 compounds from ChEMBL document CHEMBL3272188, “Inhibitors of Bacillus subtilis DNA polymerase III. 6-(arylalkylamino)uracils and 6-anilinouracils” (J Med Chem, 1977).

A short description of test [1]: Inhibition of wild-type Bacillus subtilis DNA polymerase 3-mediated dGTP truncated DNA synthesis assessed as inhibition of incorporation of [3H]TMP. In short, it runs like this: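 Pol III truncated DNA synthesis run with dGTP omitted from the reaction. The reported Ki is the inhibitor concentration giving 50% inhibition of enzyme activity.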
The test system of test [2] is Bacillus subtilis. Briefly: Inhibition of wild-type Bacillus subtilis DNA polymerase 3-mediated dGTP truncated DNA synthesis assessed as inhibition of incorporation of [3H]TMP at 1 mM. In short, it runs like this:
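Single-concentration test at 1 mM inhibitor in pol III truncated DNA synthesis with dGTP omitted.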

Test [3] is described as follows: Inhibition of Bacillus subtilis DNA polymerase 3/azp-12 mutant-mediated dGTP truncated DNA synthesis assessed as inhibition of incorporation of [3H]TMP.

Turning to `Oc1cc(Nc2ccc3c(c2)CCC3)nc(O)n1`, the inhibition constant (Ki) (in general, a dissociation constant, usually derived from enzyme kinetics or from competition with a known ligand) in test [1] worked out at 0.4 µM.

Turning to `O=c1cc(NCC2CCCCC2)[nH]c(=O)[nH]1`, the inhibition – broadly, the share of the control response that was lost under treatment – in test [2] is below 10%.

As to `Oc1cc(NCCCCc2ccccc2)nc(O)n1`, the inhibition in test [2] was below 10%.

As for `CC(=O)Nc1ccc(CNc2cc(=O)[nH]c(=O)[nH]2)cc1`, the inhibition constant (Ki) in test [1] came out at 2300 µM.

Take `Oc1cc(NCCc2ccccc2)nc(O)n1`: the Ki in test [1] was 31.7 µM; in test [3], 30 µM.

As to `Cc1cccc(Nc2cc(O)nc(O)n2)c1`, the Ki in test [1] came out at 27.5 µM.

For the compound `Nc1ccc(CNc2cc(=O)[nH]c(=O)[nH]2)cc1`, the Ki in test [1] turned out to be 17 µM; in test [3], 156 µM.

With `Oc1cc(NCc2ccccc2)nc(O)n1`, the Ki was determined as 2.3 µM in test [1] and 2.5 µM in test [3].

In the case of `Oc1cc(NCCCc2ccccc2)nc(O)n1`, the inhibition constant Ki in test [1] was found to be 2000 µM.

With `Oc1cc(Nc2ccccc2)nc(O)n1`, the inhibition in test [2] was below 10%.

Regarding `O=c1cc(NCc2ccc([N+](=O)[O-])cc2)[nH]c(=O)[nH]1`, the Ki in test [1] is 5.2 µM.

As for `Cc1ccc(Nc2cc(O)nc(O)n2)cc1`, the inhibition constant (Ki) in test [1] was 20.4 µM.

For `CC(Nc1cc(=O)[nH]c(=O)[nH]1)c1ccccc1` (configuration not stated), in test [2], the inhibition was below 10%.

On to `Cc1ccc(Nc2cc(O)nc(O)n2)cc1C`, for which the inhibitory constant (Ki) in test [1] amounted to 1 µM.
